The values below come from PMC9326885 (Journal of Food and Drug Analysis, 2017).

Molecules are shown by their SMILES. Counter-ions that a name gives are not always drawn. Marks after values point to notes of the source that are not given here.

Series [1] is described as follows: Effect of intravenous IS on the elimination of intravenous PSP in rats. It is filed as in vivo, rat. Particulars: for AUC(0-t) / clearance / MRT: male, Sprague-Dawley, rat, serum, iv, 5 mg/kg, mean ± S.E., n = 6; for AUC(0-t): AUC0-1440, area under concentration-time curve to 1440 min; for clearance: Cl, the clearance; for MRT: the mean residence time. An outline of the steps: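 Male Sprague–Dawley rats (370–420 g), fasted 12 h, received IV PSP 5.0 mg/kg with or without IV IS 10.0 mg/kg in a crossover design with a 1-week washout. Blood was drawn at 30–1440 min and serum was deproteinized with methanol and basified with NaOH. Absorbance was read at 560 nm (calibration 0.39–12.5 μg/mL). Noncompartmental analysis; paired t-test.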

The conditions of series [2]: by OATs- and MRPs-mediated transports; cited from earlier work.
A short description of series [3]: Effect of oral indican on the pharmacokinetics of oral MTX in rats. It is filed as in vivo, rat. Particulars: mean ± S.E., n = 5; for MRT: male, Sprague-Dawley, rat, serum, po, the mean residence time. The essentials:
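Male Sprague–Dawley rats (330–400 g), fasted 12 h, were given oral MTX 5.0 mg/kg alone or with oral indican 20.0 or 40.0 mg/kg in a parallel design. Serum MTX was measured by fluorescence polarization immunoassay (calibrated 0–1.0 μmol/L, LLOQ 0.01 μmol/L). Noncompartmental analysis: Cmax observed, AUC by trapezoidal rule to last point. Groups compared by one-way ANOVA with Scheffe's test.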

Setting [4] is: intravenous bolus of PSP 5.0 mg/kg alone.
The mark [5] stands for this setting: intravenous bolus of PSP 5.0 mg/kg with intravenous bolus of IS 10.0 mg/kg.

`O=S(=O)(O)Oc1c[nH]c2ccccc12` [IS, indoxyl sulfate]: the “Effect on the elimination of PSP (serum profiles)” value in series [1] (intravenous IS 10.0 mg/kg with intravenous PSP 5.0 mg/kg) was “inhibited”.
In series [1] (setting [4]), `O=S1(=O)OC(c2ccc(O)cc2)(c2ccc(O)cc2)c2ccccc21` [PSP, phenolsulfonphthalein] gave an AUC(0-t) of 21300 ng·h/mL, a clearance of 3.1 ± 0.4 mL/min/kg and an MRT of 6.67 h. Also, in series [1] (setting [5]), the AUC(0-t) was 64700 ng·h/mL, the clearance amounted to 1 ± 0.3 mL/min/kg and the MRT is 9.54 h.
As to `CN(Cc1cnc2nc(N)nc(N)c2n1)c1ccc(C(=O)N[C@@H](CCC(=O)O)C(=O)O)cc1` [MTX, Methotrexate], in series [2], the “Fraction of MTX excreted via urine” value is “More than 80%”. Also, the MRT was 5.26 h in series [3] (5 mg/kg, oral MTX 5.0 mg/kg alone); 17 h in series [3] (oral MTX 5.0 mg/kg coadministered with indican 20.0 mg/kg); 16 h in series [3] (oral MTX 5.0 mg/kg coadministered with indican 40.0 mg/kg). The “AUC0-2880, area under concentration-time curve to 2880 min” value in series [3] (oral MTX 5.0 mg/kg alone) is 63.6 ± 6.9^a μmole•min/L.
